Results pooled from the literature.
Target: Calcium/calmodulin-dependent protein kinase type II subunit delta (CAMK2D, Homo sapiens, UniProt Q13557)

C[C@@H]1CCN(c2nccc(-c3cnn4ncccc34)n2)C1  remaining binding (binding; 1 µM): 100%
COc1cnc(Nc2cccc(S(N)(=O)=O)c2)nc1N1CCN(c2ccccc2)C(=O)C1  remaining binding (binding, competition with immobilised ligand; 1 µM): 100%
CNC(=O)Nc1ccc2c(c1)CC[C@@]21OC(=O)N(CC(=O)N(Cc2ccc(F)cc2)[C@@H](C)C(F)(F)F)C1=O  remaining binding (cell-free assay, competition with immobilised ligand; 1 µM): 91%
COc1ccnn2ncc(-c3ccnc(N(C)C)n3)c12  remaining binding (binding; 1 µM): 81%
O=c1nc(-c2ccccn2)sc2ccccc12  remaining binding (cell-free assay, competition with immobilised ligand; 1 µM): 90%
CN(CCCC(F)(F)F)c1nccc(-c2cnn3ncccc23)n1  remaining binding (binding; 1 µM): 100%
FC(F)(F)Oc1cccc(-c2cnc3ccc(-c4ccncc4)nn23)c1  remaining binding (cell-free assay, competition with immobilised ligand; 5 µM): 33%
COc1cc(-c2cn(C3CCc4ccccc4N(CC(F)(F)F)C3=O)nn2)ccc1-n1ccc(C)n1 (stereo not shown)  remaining binding (cell-free assay, competition with immobilised ligand; 1 µM): 100%
O=C(NCCCN1CCOCC1)c1ccc(Nc2nccc(-c3cc4ccccc4s3)n2)cc1  remaining binding (binding, competition with immobilised ligand; 1 µM): 86%
O=C(Nc1c[nH]nc1C(=O)NC1CCNCC1)c1cc(F)cc(F)c1  remaining binding (binding, competition with immobilised ligand; 1 µM): 100%
COc1ncc2cc3ccccc3nc2c1C#N  remaining binding (cell-free assay, competition with immobilised ligand; 5 µM): 98%
Cc1c(C(=O)O)cc(-c2ccc(C3CCNCC3)cc2)c2ccc(-c3ccc(C(F)(F)F)cc3)cc12  remaining binding (cell-free assay, competition with immobilised ligand; 1 µM): 100%
CN(c1nccc(-c2cnn3ncccc23)n1)C1CC1  remaining binding (binding; 1 µM): 100%
O=C(c1ccc(Nc2ncc(Cl)c(-c3cc4ccccc4s3)n2)cc1)N1CCC(N2CCCC2)CC1  remaining binding (binding, competition with immobilised ligand; 1 µM): 80%
CCc1ccccc1C(=O)Nc1n[nH]c2c(C)c(F)c(C3C(C#N)=C(C)N(C)C(C)=C3C#N)cc12  remaining binding (cell-free assay, competition with immobilised ligand; 1 µM): 78%
CC1CCCN1c1nccc(-c2cnn3ncccc23)n1 (stereo not shown)  remaining binding (binding; 1 µM): 100%
O=C(c1ccc(Nc2nccc(-c3cc4ccccc4s3)n2)cc1)N1CCC(N2CCCC2)CC1  remaining binding (binding, competition with immobilised ligand; 1 µM): 81%
CCN1CCN(Cc2ccc(C(=O)Nc3ccc(C)c(Oc4ccc5c(c4)CC(=O)N5)c3)cc2C(F)(F)F)CC1  remaining binding (binding, competition with immobilised ligand; 1 µM): 100%
N[C@@H]1CCN(c2nccc(-c3cnn4ncccc34)n2)C1  remaining binding (binding; 1 µM): 100%
CCS(=O)(=O)c1cc2cc(C[C@](O)(CC(C)(C)c3ccc(F)cc3C(N)=O)C(F)(F)F)[nH]c2cn1  remaining binding (cell-free assay, competition with immobilised ligand; 1 µM): 100%
CN(C)c1nccc(-c2cnc3ncccn23)n1  remaining binding (binding; 1 µM): 100%
COc1ccc2cc(OCC3(C(=O)O)CN(C(=O)c4ccc(F)cc4)C3)ccc2c1  remaining binding (cell-free assay, competition with immobilised ligand; 1 µM): 100%
